Data taken from ChEMBL document CHEMBL2424619, “Small-molecule ligands of methyl-lysine binding proteins: optimization of selectivity for L3MBTL3” (J Med Chem, 2013).

Experiments:
[1] = target: T1, Lethal(3)malignant brain tumor-like protein 3 (Homo sapiens, UniProt Q96JM7); experiment: Inhibition of L3MBTL3 (unknown origin) after 30 mins by AlphaScreen assay
T1 sequence (Q96JM7 whole entry): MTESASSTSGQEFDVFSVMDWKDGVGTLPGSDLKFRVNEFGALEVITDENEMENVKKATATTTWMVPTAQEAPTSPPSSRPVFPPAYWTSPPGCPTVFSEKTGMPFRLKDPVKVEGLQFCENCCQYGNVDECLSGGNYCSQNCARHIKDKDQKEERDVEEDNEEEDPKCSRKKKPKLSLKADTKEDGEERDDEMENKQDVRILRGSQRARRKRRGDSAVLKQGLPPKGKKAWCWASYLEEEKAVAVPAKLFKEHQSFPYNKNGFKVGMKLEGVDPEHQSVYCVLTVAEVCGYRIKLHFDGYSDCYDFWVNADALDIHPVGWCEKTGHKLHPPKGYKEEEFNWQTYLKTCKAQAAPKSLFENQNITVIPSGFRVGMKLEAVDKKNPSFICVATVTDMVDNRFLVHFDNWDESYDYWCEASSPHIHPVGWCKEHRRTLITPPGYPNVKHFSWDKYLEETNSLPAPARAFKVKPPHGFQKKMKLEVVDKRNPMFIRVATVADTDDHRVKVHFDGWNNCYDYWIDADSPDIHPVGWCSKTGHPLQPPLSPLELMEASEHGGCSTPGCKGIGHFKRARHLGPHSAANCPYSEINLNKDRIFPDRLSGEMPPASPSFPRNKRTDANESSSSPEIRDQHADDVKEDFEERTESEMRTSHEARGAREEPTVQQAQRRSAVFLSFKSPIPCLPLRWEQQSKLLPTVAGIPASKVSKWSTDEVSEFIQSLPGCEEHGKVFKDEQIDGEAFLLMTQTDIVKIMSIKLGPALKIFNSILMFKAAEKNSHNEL
In short: (§1)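 AlphaScreen competition with histone peptide. Compounds in 3-fold, 10-point dilutions, top 10 or 30 μM; buffer 20 mM Tris pH 8.0, 25 mM NaCl, 2 mM DTT, 0.05% Tween-20. Protein-peptide mix 30 min RT, then streptavidin donor plus nickel-chelate acceptor beads (GST acceptor beads for GST-tagged PHF23, JARID1A) 30 min RT dark. Protein-free His6-biotin peptide counterscreen.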

[2] = target: T2, Scm-like with four MBT domains protein 1 (Homo sapiens, UniProt Q9UHJ3); experiment: Inhibition of SFMBT1 (unknown origin) after 30 mins by AlphaScreen assay
T2 sequence (Q9UHJ3 whole entry): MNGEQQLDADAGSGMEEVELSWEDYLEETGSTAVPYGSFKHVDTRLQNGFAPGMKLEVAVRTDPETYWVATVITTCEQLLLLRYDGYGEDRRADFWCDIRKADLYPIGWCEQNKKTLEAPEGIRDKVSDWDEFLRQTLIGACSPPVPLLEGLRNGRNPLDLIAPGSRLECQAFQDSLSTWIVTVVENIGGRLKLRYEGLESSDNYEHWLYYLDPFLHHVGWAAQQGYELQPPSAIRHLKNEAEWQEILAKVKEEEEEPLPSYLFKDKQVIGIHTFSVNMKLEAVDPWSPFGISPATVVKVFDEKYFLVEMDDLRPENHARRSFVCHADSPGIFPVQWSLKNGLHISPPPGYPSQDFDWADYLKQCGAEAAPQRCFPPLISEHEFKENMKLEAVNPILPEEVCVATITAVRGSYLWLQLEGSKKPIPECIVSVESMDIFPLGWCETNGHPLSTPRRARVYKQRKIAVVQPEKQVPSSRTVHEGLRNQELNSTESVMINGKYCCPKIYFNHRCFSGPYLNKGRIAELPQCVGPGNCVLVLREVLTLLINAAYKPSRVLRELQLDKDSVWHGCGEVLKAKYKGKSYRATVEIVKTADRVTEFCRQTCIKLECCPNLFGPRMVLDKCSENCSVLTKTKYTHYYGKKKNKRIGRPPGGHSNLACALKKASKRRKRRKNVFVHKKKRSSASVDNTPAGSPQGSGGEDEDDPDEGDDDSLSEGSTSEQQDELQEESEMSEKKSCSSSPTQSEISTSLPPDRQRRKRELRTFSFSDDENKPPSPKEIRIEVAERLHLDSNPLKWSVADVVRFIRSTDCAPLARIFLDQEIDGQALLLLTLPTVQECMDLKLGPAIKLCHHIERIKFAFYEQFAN
In short: as §1, with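 “dark. […]” for “dark.”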

PHD finger protein 23 = PHD finger protein 23 (Homo sapiens, UniProt Q9BUL5); experiment: Inhibition of PHF23 (unknown origin) after 30 mins by AlphaScreen assay; in short: as §1
[3] = target: T3, E3 ubiquitin-protein ligase UHRF1 (Homo sapiens, UniProt Q96T88); experiment: Inhibition of UHRF1 (unknown origin) after 30 mins by AlphaScreen assay
T3 sequence (Q96T88 whole entry): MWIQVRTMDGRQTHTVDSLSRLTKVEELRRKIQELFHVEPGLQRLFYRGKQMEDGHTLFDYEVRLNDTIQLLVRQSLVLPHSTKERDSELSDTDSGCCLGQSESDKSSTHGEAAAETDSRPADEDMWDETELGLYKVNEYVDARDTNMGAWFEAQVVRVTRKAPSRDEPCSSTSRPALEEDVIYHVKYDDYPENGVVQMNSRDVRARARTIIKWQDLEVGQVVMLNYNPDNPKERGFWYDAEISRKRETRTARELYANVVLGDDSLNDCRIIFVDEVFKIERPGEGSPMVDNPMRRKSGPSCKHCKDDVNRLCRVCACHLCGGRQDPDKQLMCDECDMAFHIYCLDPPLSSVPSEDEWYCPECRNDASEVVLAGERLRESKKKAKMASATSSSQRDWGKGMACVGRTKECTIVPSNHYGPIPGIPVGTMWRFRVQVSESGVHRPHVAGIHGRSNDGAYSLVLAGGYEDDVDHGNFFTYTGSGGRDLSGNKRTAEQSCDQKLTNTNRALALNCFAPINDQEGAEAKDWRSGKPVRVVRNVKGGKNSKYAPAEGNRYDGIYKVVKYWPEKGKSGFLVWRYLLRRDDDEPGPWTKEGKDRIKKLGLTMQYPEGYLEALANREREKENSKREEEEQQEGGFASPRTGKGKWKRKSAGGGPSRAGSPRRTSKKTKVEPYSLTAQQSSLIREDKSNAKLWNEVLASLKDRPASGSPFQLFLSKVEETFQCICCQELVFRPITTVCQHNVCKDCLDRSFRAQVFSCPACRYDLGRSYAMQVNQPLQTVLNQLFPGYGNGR
In short: as §1, with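 “dark. […]” for “dark.”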

[4] = target: T1, Lethal(3)malignant brain tumor-like protein 3; experiment: Inhibition of L3MBTL3 (unknown origin) using H4K20me2 as substrate after 30 mins by LNCE-TR-FRET assay

PHD finger protein 23, sequence (Q9BUL5 whole entry): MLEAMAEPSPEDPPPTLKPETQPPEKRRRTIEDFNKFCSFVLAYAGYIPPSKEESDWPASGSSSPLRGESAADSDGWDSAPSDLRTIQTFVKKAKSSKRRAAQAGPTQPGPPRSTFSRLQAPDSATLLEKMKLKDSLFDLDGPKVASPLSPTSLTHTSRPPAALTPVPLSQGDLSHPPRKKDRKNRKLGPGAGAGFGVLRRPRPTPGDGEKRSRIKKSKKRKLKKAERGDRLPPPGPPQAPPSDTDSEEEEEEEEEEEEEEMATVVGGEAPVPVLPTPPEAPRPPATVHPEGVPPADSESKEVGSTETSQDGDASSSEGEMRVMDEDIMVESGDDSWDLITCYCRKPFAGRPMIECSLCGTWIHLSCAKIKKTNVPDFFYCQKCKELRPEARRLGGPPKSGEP

SMILES | IC50 [1] [nM] | IC50 [2] [nM] | IC50 (PHD finger protein 23) [nM] | IC50 [3] [nM] | IC50 [4] [nM]
O=C(c1ccc(C(=O)N2CCC(N3CCC3)CC2)cc1)N1CCC(N2CCC2)CC1 | 400 | > 10000 | > 10000 | > 10000 | 350
CCN1Cc2ccc(NC(=O)c3ccc(C(=O)N4CC5CCC(C4)C5N4CCCC4)cc3)cc2C1 (stereo not given) | 240 | > 10000 | > 10000 | > 10000 | 150
O=C(c1ccc(C(=O)N2CCC(N3CCCC3)CC2)c(-c2ccccc2)c1)N1CCC(N2CCCC2)CC1 | 66 | > 10000 | > 10000 | > 10000 | 61
O=C(c1ccc(C(=O)N2CCC(N3CCCC3)CC2)nc1)N1CCC(N2CCCC2)CC1 | 110 | > 10000 | > 10000 | > 10000 | 61
O=C(c1ccc(C(=O)N2CCC(N3CCOCC3)CC2)cc1)N1CCC(N2CCCC2)CC1 | 1500 | > 10000 | > 10000 | > 10000 | 1100
O=C(c1ccc(C(=O)N2CCC(N3CCCC3)CC2)c(C(=O)N2CCC(N3CCCC3)CC2)c1)N1CCC(N2CCCC2)CC1 | 120 | > 10000 | > 10000 | > 10000 | 110
O=C(c1ccc(C(=O)N2CCC(N3CCCC3)CC2)o1)N1CCC(N2CCCC2)CC1 | 530 | > 10000 | > 10000 | > 10000 | 310
O=C(c1ccccc1C(=O)N1CCC(N2CCCC2)CC1)N1CCC(N2CCCC2)CC1 | 1100 | > 10000 | > 10000 | > 10000 | 350
Cc1cc(C(=O)N2CCC(N3CCCC3)CC2)c(C)cc1C(=O)N1CCC(N2CCCC2)CC1 | 210 | > 10000 | > 10000 | > 10000 | 240
O=C(c1ccc(S(=O)(=O)N2CCC(N3CCCC3)CC2)cc1)N1CCC(N2CCCC2)CC1 | 99 | > 10000 | > 10000 | > 10000 | 97
O=C(c1ccc(C(=O)N2CC3CCC(C2)C3N2CCCC2)cc1)N1CC2CCC(C1)C2N1CCCC1 (stereo not given) | 400 | > 10000 | > 10000 | > 10000 | 280
O=C(c1ccc(C(=O)N2CCC(N3CCCC3)CC2)s1)N1CCC(N2CCCC2)CC1 | 96 | > 10000 | > 10000 | > 10000 | 68
CCN1Cc2ccc(NC(=O)c3ccc(C(=O)N4CCC(C5CCCN5)CC4)cc3Nc3ccccc3)cc2C1 (stereo not given) | 170 | > 10000 | > 10000 | > 10000 | 160
O=C(c1ccc(C(=O)N2CC(N3CCCC3)C2)cc1)N1CCC(N2CCCC2)CC1 | 330 | > 10000 | > 10000 | > 10000 | 300
O=C(c1ccc(C(=O)N2CCCC(N3CCCC3)CC2)cc1)N1CCCC(N2CCCC2)CC1 (stereo not given) | 110 | > 10000 | > 10000 | > 10000 | 110
O=C(c1ccc(C(=O)N2CCC(N3CCCC3)CC2)cc1)N1CCC(C2CCNCC2)CC1 | 740 | > 10000 | > 10000 | > 10000 | 800
CC(C1CCN(C(=O)c2ccc(C(=O)N3CCC(N4CCCC4)CC3)cc2)CC1)N1CCN(C)CC1 (stereo not given) | 300 | > 10000 | > 10000 | > 10000 | 250
O=C(c1cccc(C(=O)N2CCC(N3CCCC3)CC2)c1)N1CCC(N2CCCC2)CC1 | 360 | > 10000 | > 10000 | > 10000 | 290
O=C(c1cncc(Br)c1)N1CCC(N2CCCC2)CC1 | 3100 | > 10000 | > 10000 | > 10000 | 4700
Nc1cc(C(=O)N2CCC(N3CCCC3)CC2)ccc1C(=O)N1CCC(N2CCCC2)CC1 | 230 | > 10000 | > 10000 | > 10000 | 220
O=C(c1ccc(C(=O)N2CCC(N3CCCC3)CC2)c(Nc2ccccc2)c1)N1CCC(N2CCCC2)CC1 | 64 | > 10000 | > 10000 | > 10000 | 49
O=C(c1ccc(C(=O)N2CCC(N3CCCC3)CC2)c2ccccc12)N1CCC(N2CCCC2)CC1 | 72 | > 10000 | > 10000 | > 10000 | 43
O=C(c1ccc(C(=O)N2CCC(N3CCCC3)CC2)c(Oc2ccccc2)c1)N1CCC(N2CCCC2)CC1 | 58 | > 10000 | > 10000 | > 10000 | 53
O=C(c1ccc(C(=O)N2CCC(N3CCCC3)CC2)cc1)N1CCCC(N2CCCC2)CC1 (stereo not given) | 96 | > 10000 | > 10000 | > 10000 | 74
O=C(c1ccc(C(=O)N2CCC(N3CCCC3)CC2)cc1)N1CCC(N2CCCCC2)CC1 | 230 | > 10000 | > 10000 | > 10000 | 160
O=C(c1ccc(N2CCC(N3CCCC3)CC2)cc1)N1CCC(N2CCCC2)CC1 | 170 | > 10000 | > 10000 | > 10000 | 150
O=C(c1ccc2cc(C(=O)N3CCC(N4CCCC4)CC3)ccc2c1)N1CCC(N2CCCC2)CC1 | 690 | > 10000 | > 10000 | > 10000 | 450
